# ROMK mod = modulates human ROMK potassium channel activity. actives 2% (n = 130,000). B-score at 10 µM. AID 1918. P48048. Tet-inducible ROMK, thallium flux fluorescence; actives lie on both sides;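 active = signal ratio slope over the read window, or its plate-corrected B-score, at least 3 SD from the plate mean, either direction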;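 note: B-score of the F/F0 ratio slope over 7 to 12 s after thallium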
# Target sequence (P48048 whole entry, looked up): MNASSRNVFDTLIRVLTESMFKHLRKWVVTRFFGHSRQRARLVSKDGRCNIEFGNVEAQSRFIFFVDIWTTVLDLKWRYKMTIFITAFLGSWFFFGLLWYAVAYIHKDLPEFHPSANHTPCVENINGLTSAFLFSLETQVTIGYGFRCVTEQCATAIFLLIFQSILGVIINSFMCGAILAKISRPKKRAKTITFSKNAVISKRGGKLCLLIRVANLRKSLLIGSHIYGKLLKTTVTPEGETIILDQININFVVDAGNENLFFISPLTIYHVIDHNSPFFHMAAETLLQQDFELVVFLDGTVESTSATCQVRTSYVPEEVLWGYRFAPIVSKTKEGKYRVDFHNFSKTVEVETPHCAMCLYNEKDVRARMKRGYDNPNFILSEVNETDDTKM
# Calb biofilm kill = mixture kills Candida albicans biofilm cells; inhibition, % at 7.6 µM; AID 1242; actives 0.02% (n = 120,000); C. albicans biofilm persisters + clotrimazole, fluorescence viability; primary screen in compound mixtures of four per well;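 note: compounds exposed to preformed 24 h biofilms for 48 h; 0% = untreated biofilm control and 100% = clotrimazole plus chlorhexidine kill blank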
#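 Test system: C. albicans CAF4-2 wild-type biofilms; buffer or medium: RPMI/MOPS medium, pH 7.0; schedule: 24 h biofilm formation, then 48 h compound exposure, 37 °C; detection: Alamar Blue fluorescence; measure: percent inhibition of biofilm viability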
# ROMK hit retest = confirmation of human ROMK potassium channel modulators; ROMK thallium flux, fluorescence ratio; stronger effect = lower value; shares compounds with ROMK mod; actives 54% (n = 3,000); normalized thallium flux (F/F0 slope) at 10 µM;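 active = Flux at 10 µM at least 3 SD below or above vehicle control mean in one or both replicates; inconclusive = no clear call, values can overlap the other calls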
# Active calls of the source: *; ? = inconclusive; · = no result given. Many of the other results were omitted from the sample, so hits are more common in it than they were.
SMILES,ROMK mod,Calb biofilm kill,ROMK hit retest
CCOC(=O)c1[nH]c2c(c1C)C(=O)CC(c1ccc(OC)c(OC)c1)C2 (configuration not stated),-0.411,·,·
Cc1ccccc1NC(=O)CS(=O)(=O)c1cn(CC(=O)N2CCOCC2)c2ccccc12,1.97*,17.7,0.0731
Cc1[nH][nH]c(=O)c1C(c1ccc(-c2ccc(Cl)c(C(=O)O)c2)o1)c1c(C)[nH][nH]c1=O,1.17,15.0,·
Cc1cc(C(=O)N2CCN(c3ncccn3)CC2)nn1C,·,16.7,·
c1ccc2c(c1)CCN(c1ncnc3c1[nH]c1ccccc13)C2,-2.92*,·,0.0601*
CN(C)S(=O)(=O)Nc1ccccc1F,1.36,1.7,·
COc1ccc(-n2c(-c3cnccn3)n[nH]c2=S)cc1,·,·,0.0862
CCOC(=O)c1ccc(-c2ccc(/C=N/NC(=O)Cc3nnc(N)s3)o2)cc1,-11.7*,5.2,0.0783
N#C/C(=C\c1ccc(OC(F)F)cc1)C(=O)N1CCCCC1,·,16.3,·
S=C1SCN(Cc2cccnc2)CN1Cc1cccnc1,·,17.8,·
COc1ccccc1N1N=C(C(=O)c2ccccc2)C2C(=O)N(c3ccc(Br)cc3)C(=O)C21 (configuration not stated),·,8.1,0.065*
O=S(=O)(c1cccc(F)c1)N1CCCN(c2ccc(C(F)(F)F)cn2)CC1,·,3.3,·
O=C(NC1(C(F)(F)F)NC(=O)N(c2ccc(F)cc2)C1=O)c1cccs1 (configuration not stated),·,3.5,·
Cc1cc(S(=O)(=O)NCc2ccc(N3CCN(C)CC3)cc2)c(C)s1,·,5.2,·
Cc1cc(C)cc(Nc2nc3c(S(=O)(=O)c4ccccc4)nnn3c3ccccc23)c1,0.521,12.2,·
O=C(c1ccco1)c1coc2c1cc(O)c1ccccc12,0.204,5.3,·
Fc1ccc(Cn2nnnc2C(c2cccs2)N2CCN(C3CCCCC3)CC2)cc1 (configuration not stated),-2.23,6.4,·
CC1CCc2nc(/C(C#N)=C/c3ccncc3)sc2C1 (configuration not stated),-0.764,-6.9,·
CN(Cc1nc(-c2cnccn2)no1)Cc1cccc2ccccc12,0.182,17.2,·
C=CCOC(=O)c1cn(CC)c2nc(C)ccc2c1=O,0.144,13.6,·
Cc1ccc(NC(=O)C(=Cc2ccc(C(=O)O)cc2)C(=O)Nc2ccc(C)cc2C)c(C)c1,·,17.6,·
CN(C)/C=C1\C(=O)N(C)N=C1C(F)(F)F,·,2.3,·
CC1=Nc2cc(C(=O)NCCCOC(C)C)ccc2Sc2ccc(C)cc21,4.32*,17.2,0.0914
O=C(Nc1cccc(S(=O)(=O)N2CCCCCC2)c1)c1ccc2c(c1)OCO2,-3.57*,14.3,0.0768
COc1cccc(CC(=O)Nc2ccccc2C(=O)N2CCOCC2)c1,1.26,13.3,·
SMILES,ROMK mod,Calb biofilm kill,ROMK hit retest
COc1cc2c(cc1OC)CN(CCC(=O)c1ccc(Br)cc1)CC2,-4.04*,20.5,?
O=C(CCl)NC(Cc1ccccc1)c1ccccc1 (configuration not stated),-0.398,9.2,0.0872
Cc1cc(=O)[nH]c(N/N=C/c2ccc(OC(=O)c3cccnc3)cc2)n1,-0.437,1.4,·
C=CCOC(=O)C1C(=O)CC(C)(O)C(C(=O)OCC=C)C1c1ccc(OC)cc1 (configuration not stated),1.17*,·,0.075
c1csc(-c2noc(CN3CCc4sccc4C3)n2)c1,-0.00759,22.5,·
Cc1cc2nc(N=C(N)N)nc(C)c2cc1C,0.0249,-7.5,·
CCOC(=O)c1ccc(N2C(=O)c3n[nH]c(C)c3C2c2ccc(OC)c(OC)c2)cc1 (configuration not stated),·,·,0.0875
O=C(N/N=C/c1ccc(O)cc1)c1cc(C23CC4CC(CC(C4)C2)C3)[nH]n1,·,21.6,0.0724
COc1ccc(NC(=O)Nc2ccc(F)cc2F)c(C)c1,-0.559,·,·
CCCCc1c(C)nc2ccccc2c1SCCC(=O)O,0.169,23.4,·
O=C(CSc1ccccc1)Nc1ccc(S(=O)(=O)Nc2ncccn2)cc1,0.586,-0.4,·
CCC1=Nc2cc(C(=O)NCCCOC)ccc2Sc2ccccc21,2.31,·,·
O=C(NCc1ccccc1Cl)c1ccc(S(=O)(=O)Nc2cccc(C(F)(F)F)c2)cc1,-1.61,5.4,·
CCCCOC(=O)c1ccc(NC(=O)COC(=O)CSc2nc(C)cc(C)n2)cc1,-3.12*,11.6,0.0794
CCOC(=O)C(NCCc1ccccc1F)(NC(C)=O)C(F)(F)F (configuration not stated),0.0243,11.2,·
CCOc1ccc2nc(NCCCNC(=O)c3cc(OC)c(OC)c(OC)c3)c(C#N)cc2c1,·,15.1,0.0739
COc1ccc(-c2cc3ccccc3n2CC(O)CN2CCC(C)CC2)cc1 (configuration not stated),-1.97*,2.6,0.0571*
COc1cccc(C(=O)OCC(=O)Nc2cc(C)c(C)cc2[N+](=O)[O-])c1,0.908,-6.0,·
CNc1ccc(/C=C(\C#N)c2ccccn2)cc1[N+](=O)[O-],-0.136,15.9,·
COc1ccc(NC(=O)NC23CC4(C)CC(C)(CC(C)(C4)C2)C3)cc1OC,·,14.0,·
COc1cccc(/C=c2\sc3nc(-c4cccs4)nn3c2=O)c1OC,·,·,0.082
COc1ccccc1C1=NC(c2ccc(C)cc2)N=C1C (configuration not stated),-2.69*,22.4,0.0751
C=CCN(CC=C)C(=O)C(=O)c1ccn(-c2c(C)csc2C(=O)OC)c1,0.77,9.9,·
Oc1ccc(Br)cc1/C=N/N1CCCCC1,1.22,-1.9,·
Cc1ccc(NC(=O)C(=O)NCCCN2CCOCC2)c(C)c1,0.374,25.1,·
SMILES,ROMK mod,Calb biofilm kill,ROMK hit retest
N#C/C(=C/c1ccncc1)c1nc2ccccc2s1,-3.47*,3.5,0.0529*
COc1cccc(N(C(=O)CCl)C(C(=O)NCCc2ccccc2)c2cccs2)c1 (configuration not stated),-2.78,18.9,·
CC(C)c1ccc(C2C3CSCC=C3C(C#N)=C(N)C2(C#N)C#N)cc1 (configuration not stated),-2.38,·,·
Cc1ccc(NC(=O)c2ccccc2O)cc1,·,·,0.0651*
CCN(c1ccccc1)c1ncnc2c1cnn2-c1ccccc1,·,·,0.0554*
O=C(Cn1cc2c(n1)CCCCC2)Nc1ccccc1Br,-0.317,28.7,·
CCC(=O)N(Cc1ccco1)c1nc(C(=O)Nc2ccc(Cl)cc2)c(C)s1,·,18.8,·
Cc1ccc(NC(=O)N2CCN(c3ncccc3C(F)(F)F)CC2)cc1,·,22.0,·
CC(=O)c1ccc(OCCOc2ccc(C#N)cc2)cc1,·,22.8,·
COc1ccc(OC)c(C2=NOC(C(=O)NCc3ccccn3)C2)c1 (configuration not stated),·,·,0.0759
O=C(CCS(=O)(=O)Cc1ccc(Cl)cc1)NCCc1ccccc1,-0.401,8.1,·
O=c1cc2c(nn1Cc1cccc([N+](=O)[O-])c1)-c1ccccc1CC2,-8.35*,0.4,0.053*
COc1ccccc1OCc1ccc(C(=O)N(C)C)o1,·,·,0.0841
Cn1c(=O)c2[nH]c(N3CCN(c4ccccn4)CC3)nc2n(C)c1=O,0.458,22.7,·
Cc1ccc2c(c1)nnn2C1CCN(CC(=O)Nc2ccccc2N2CCOCC2)CC1,-4.24*,·,0.0554*
CC1CC(C)CN(C(=O)Nc2ccccc2F)C1 (configuration not stated),·,11.7,·
CC(C)CCN1CCN(CCCn2cccn2)CC1CCO (configuration not stated),0.00727,0.0,·
